Rows were chosen to be rich in hits. Some 12% of all compounds tested hit in one or more screens of this group.
Arbovirus inh = antivirals against arbovirus infection | arbovirus infection cell-based antiviral screen | inhibition, % at 10 µM | actives 0.37% (n = 200,000) | AID 1251; in the data active = inhibition above about 30%
Wee1 degr inh = blocks degradation of human Wee1 kinase; HeLa Luc-Wee1K328M stability, luciferase luminescence; 100% = proteasome inhibitor MG132 effect; reporter increase, % at 5 µM; AID 1321; P30291; actives 1.2% (n = 220,000);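 active = activation above the mean of all tested compounds plus 3 SD, set per screening run, cut at about 8.8% in these data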;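 also: cells exposed to compound for 20 h before luminescence read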
PKD1 inh = inhibitors of human PKD1 kinase | Q15139 | PKD1 kinase fluorescence polarization assay | inhibition, % (no concentration beside the values) | actives 0.056% (n = 200,000)
L major viab = reduces viability of Leishmania major promastigotes; inhibition, % at 10 µM; resazurin fluorescence viability; actives 9% (n = 200,000);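 also: promastigotes grown with compound for 44 hours at 28 °C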
Rad51 HR inh = blocks human Rad51 in homologous recombination; hRad51 DNA strand exchange, fluorescence dequenching; inhibition, % at 10 µM; actives 0.085% (n = 200,000); AID 1385;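 active = inhibition above 40% at the single screening dose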
Target sequence (Q06609 whole entry, looked up): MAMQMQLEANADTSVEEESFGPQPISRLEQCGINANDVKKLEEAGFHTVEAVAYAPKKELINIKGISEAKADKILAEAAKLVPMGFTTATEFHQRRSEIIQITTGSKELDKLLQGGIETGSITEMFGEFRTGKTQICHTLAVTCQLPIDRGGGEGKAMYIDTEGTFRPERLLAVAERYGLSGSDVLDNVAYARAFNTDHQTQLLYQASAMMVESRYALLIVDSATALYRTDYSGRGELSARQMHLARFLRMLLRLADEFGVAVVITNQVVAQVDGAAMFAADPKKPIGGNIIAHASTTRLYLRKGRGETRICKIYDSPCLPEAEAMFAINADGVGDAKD
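Material: human Rad51–ssDNA filaments; Probe or stimulus: labelled 47-mer dsDNA for strand exchange; Doses: single 10 µM dose; Incubation: 37 °C 15-min filament assembly, 30-min compound preincubation, 15-min exchange; Technique: FRET fluorescence dequenching, excitation 485 nm, emission 520 nm; Measure: Fluorescence-based percent inhibition, control- and blank-normalised; Benchmarks: plate control and blank wells.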
CHOP inh = CHOP inhibition in unfolded protein response. inhibition, % at 10 µM. CHO-K1 CHOP-promoter luciferase, tunicamycin-induced, 15-18 h. actives 3.8% (n = 220,000). AID 2732;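 active = compounds that reduced the stress-induced luciferase reporter signal by more than about 70% of percent inhibition, limit read from the data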
Wee1 degr conf = human Wee1 degradation inhibition, confirmation; shares compounds with Wee1 degr inh; HeLa Luc-Wee1K328M degradation, luminescence; vehicle 0%, proteasome-blocked wells 100%; activation, % at 5 µM; actives 4% (n = 1,100); in the data active = activation above about 8.9%
CHOP confirm = confirmation of CHOP induction inhibitors. shares compounds with CHOP inh. CHO-CHOP promoter luciferase reporter, tunicamycin-induced, luminescence. inhibition, % at 10 µM. actives 45% (n = 2,100);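 active = mean of three repeat readings of reporter signal inhibition above a set limit, cut at about 70% in these data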
Numbers stand for hits; i = inactive; nt = no result given. Rule as the data show it, unless noted: active = inhibition above about 50%; inactive = the rest.

SMILES	Arbovirus inh	Wee1 degr inh	PKD1 inh	L major viab	Rad51 HR inh	CHOP inh	CHOP confirm	others
CCOC(=O)c1sc(NC(=O)CNC(=O)Cn2cnc3sc(C)c(C)c3c2=O)nc1C	i	11	i	i	i	i	nt	Wee1 degr conf=i
O=C1CC(N2CCSCC2)C(=O)N1c1ccc(F)cc1 (stereo unspecified)	nt	i	nt	nt	nt	i	nt
O=C(OCC(=O)N1CCN(C(=O)c2ccco2)CC1)c1cc(-c2ccc(Cl)c(Cl)c2Cl)nc2ccccc12	i	i	i	i	i	i	nt
CCC(C)[C@H](NC(=O)N1CCN(c2cccc(C(F)(F)F)c2)CC1)C(=O)OC (stereo partly specified)	i	12	i	i	i	81	nt	Wee1 degr conf=i
CCCCCOC(=O)Nc1ccc(S(=O)(=O)Nc2cccc([N+](=O)[O-])c2)cc1	i	i	i	61.6	i	108.9	i
O=C(Nc1ccccc1)Nc1cc(OCC(F)(F)F)cc(OCC(F)(F)F)c1	i	14	i	100	i	107	126	Wee1 degr conf=i
O=C(COc1ccc(Cl)cc1)N(Cc1ccccc1)c1nc(-c2ccccc2)cs1	i	i	i	i	i	103.1	i
COC(=O)c1c(NC(=O)CSc2nnc(C)c(=O)[nH]2)sc(C)c1C	i	i	i	i	i	i	nt
COc1cc(/C=N/N=C(/C(=O)c2ccccc2)c2ccccc2)cc(OC)c1O	i	12	i	i	nt	99	i	Wee1 degr conf=i
COc1ccc(/C=c2\sc3nc(-c4ccccc4OC)nn3c2=O)c(OC)c1	i	i	i	i	i	102	i
O=C(COc1ccc2ccc(=O)oc2c1)N1CCc2ccccc21	i	i	i	i	i	i	nt
CCOC(=O)C1CCN(c2c(Nc3ccc(C)c(C)c3)c(=O)c2=O)CC1	nt	i	nt	nt	i	i	nt
COc1ccc2c(=O)cc(-c3cccnc3)oc2c1OC	nt	i	nt	nt	i	i	nt
CC(C)(C)C(=O)/C=c1\[nH]c(=O)/c(=C\c2ccccc2F)s1	i	i	i	i	i	i	nt
BrC(=C\c1ccccc1)/C=N/n1cnnc1	i	i	i	100	i	106	i
CCOc1ccc(N2C(=O)/C(=C\c3ccc(O)c(OC)c3)S(=O)(=O)C2c2cccc([N+](=O)[O-])c2)cc1 (stereo unspecified)	i	i	i	i	i	104.4	79.9
O=C1C=CC(O)(c2cc(=O)c3c(O)cc(O)cc3o2)C=C1	i	41	i	70	i	108	122	Wee1 degr conf=69
COc1ccc(-c2nc(NC(=O)Cn3ccc(C(F)(F)F)n3)sc2C)cc1	i	i	i	i	i	103	74
O=C(O)c1cccc(-n2c(-c3cnccn3)n[nH]c2=S)c1	i	i	i	i	i	i	nt
C/C(CC(=O)Nc1ccc2c(c1)OCO2)=N\NC(=O)c1ccccc1N	nt	12.2	nt	nt	i	i	nt	Wee1 degr conf=i
COc1ccc(CCNC(=O)c2nnn(-c3ccc4c(c3)OCCO4)c2N)cc1OC	i	i	i	i	i	96.8	83.6
CCOc1ccc2nc(NC(=O)CSc3nc4c(c(=O)n(C)c(=O)n4C)n3C(C)C)sc2c1	i	i	i	i	nt	105	84
O=S(=O)(c1ccc(N2CCC(c3ccc(Cl)cc3)=N2)cc1)N(CCO)CCO	i	11	i	i	i	i	nt	Wee1 degr conf=i
OCC1(CC2CCCCO2)CCN(Cc2cccc(O)c2)CC1 (stereo unspecified)	i	i	i	i	i	i	nt
CCCNc1nc(Cl)nc(NCc2cccnc2)n1	nt	i	nt	nt	i	i	nt
SMILES	Arbovirus inh	Wee1 degr inh	PKD1 inh	L major viab	Rad51 HR inh	CHOP inh	CHOP confirm	others
COc1ccccc1-c1nnc(Nc2nc3c(OC)cccc3s2)o1	i	15	i	98	i	nt	nt	Wee1 degr conf=i
O=C(Nc1ccc(S(=O)(=O)Nc2nccs2)cc1)c1cnc(Cl)c(Cl)c1	nt	19.0	nt	nt	i	i	nt	Wee1 degr conf=i
Cc1oc(=O)c(NC(=O)c2cccc(Cl)c2)cc1C(=O)c1ccccc1	i	i	i	i	i	103.9	i
O=C(COc1ccc(/C=N/NC(=O)c2cc3ccccc3o2)cc1Cl)Nc1ccccc1	i	i	i	i	i	108	i
COc1cccc(OCCSc2nc(C)c(Cc3ccccc3)c(=O)[nH]2)c1	i	i	i	i	i	99.2	i
Nc1ccc2c(c1)N1CCN=C1S2	i	i	i	i	i	i	nt
CCNC(=O)NC(=O)C(C)OC(=O)c1oc2ccccc2c1CSC1CCCCC1 (stereo unspecified)	i	i	i	71.8	i	98.6	i
CCCCCCCCCCCCC/C=C/C(O)C(N)CO (stereo unspecified)	nt	nt	nt	nt	nt	i	nt
O=C1C=CC(=O)N1N(c1ccccc1)c1ccccc1	i	i	i	i	i	107.2	117.8
O=C(NC(=S)Nc1nc(-c2cccc([N+](=O)[O-])c2)cs1)c1cc(Cl)ccc1Cl	i	i	i	i	i	i	nt
COC(=O)C1CCN(CC(=O)Nc2ccc(OC)c(Cl)c2)CC1	i	i	i	i	i	i	nt
Cc1nc(SCC(=O)Nc2ccccc2)c2oc3ccccc3c2n1	i	i	i	i	i	96.4	i
O=C(/C=C/c1ccccc1)Nc1cccc(C(=O)O)c1	i	i	i	i	i	97.2	116.1
CC(C)CC(=O)NC(=S)Nc1ccccc1C(=O)Nc1ccccc1	i	i	i	i	i	i	nt
CCNc1cc(N2CCN(S(=O)(=O)c3ccc4c(c3)CCCC4)CC2)ccc1[N+](=O)[O-]	i	i	i	i	i	i	nt
COc1cccc(CNC(=O)CCC2CCCN(c3cc(C)nc(N4CCCC4)n3)C2)c1 (stereo unspecified)	i	i	i	i	i	i	nt
COc1cc(OC)cc(C(=O)N[C@H](C(=O)Nc2nc(-c3cc(OC)ccc3OC)cs2)C(C)C)c1	i	i	i	i	i	i	nt
O=S(=O)(C/C(=C/CO)S(=O)(=O)c1ccccc1)c1ccccc1	i	13	i	55	i	nt	118	Wee1 degr conf=8.8
CCOC(=O)c1c(-c2ccc(OC)cc2)csc1/N=C/C1=C(O)CCCC1=O	i	i	i	i	nt	i	nt
CCc1nc(N2CCN(C(C)=O)CC2)c(C#N)c2c1COC(C)(C)C2	nt	i	nt	nt	i	i	nt
CC1CCN(CC(=O)n2c3c(c4ccccc42)CCCC3)CC1	i	i	i	i	i	i	nt
Cc1cc(C)c2nc(-c3ccccn3)cc(C(=O)NCc3cc(C)n(C)n3)c2c1	i	i	i	i	i	i	nt
Cc1ccc2nc(N/C(=N/S(=O)(=O)c3cccs3)c3ccccc3Cl)sc2c1	i	i	i	i	i	i	nt
CC(=O)N1CCN(c2nc(CC(C)C)c3c(c2C#N)CCC3)CC1	i	i	i	i	nt	i	nt
NC(=O)CCn1ccc2ccccc21	i	i	i	i	i	i	nt
CCN(CC)c1ccc(/C=N/NC(=O)CN2CCCc3ccccc32)cc1	i	i	i	i	nt	i	nt
